Laboratory results: ChEMBL document CHEMBL1158025, “Antimalarial activity of macrocyclic trichothecenes isolated from the fungus Myrothecium verrucaria” (J Nat Prod, 1999)
≈ marks a conversion by molar mass, not a printed value.

Legend:
Plasmodium falciparum = experiment: Antimalarial activity against Plasmodium falciparum K1 by [3H]hypoxanthine uptake; assay type: functional, organism-based
Procedure, shortened: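 P. falciparum K1 (multidrug-resistant) asexual erythrocytic stages were kept in continuous in vitro culture. Activity was measured by a microculture radioisotope method. EC50 is the concentration giving 50% reduction in parasite growth, read as in vitro [3H]hypoxanthine uptake.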

KB [1] = experiment: Cytotoxicity against human KB cells; assay type: functional, cell-based
[2] = Cytotoxicity against human BC1 cells; assay type: functional, cell-based
Vero [3] = experiment: Cytotoxicity against african green monkey Vero cells; assay type: functional, cell-based, Chlorocebus sabaeus
KB [4] = experiment: Cytotoxicity against human KB cells at 20 ug/mL; assay type: functional
[5] = Cytotoxicity against human BC1 cells at 20 ug/mL; assay type: functional
Vero [6] = experiment: Cytotoxicity against african green monkey Vero cells at 20 ug/mL; assay type: functional; details: Chlorocebus sabaeus

Row | SMILES | EC50 (Plasmodium falciparum) [ng/mL] | EC50 (KB [1]) [ng/mL] | EC50 [2] [ng/mL] | EC50 (Vero [3]) [ng/mL] | inhibition at 20 µg/mL (KB [4]) [%] | inhibition at 20 µg/mL [5] [%] | inhibition at 20 µg/mL (Vero [6]) [%]
1 | CC1=C[C@H]2O[C@@H]3C[C@H]4OC(=O)/C=C\C=C\[C@H]([C@@H](C)O)OCC[C@@H](C)[C@H](O)C(=O)OC[C@@]2(CC1)[C@]4(C)[C@]31CO1 [RORIDIN A] | 0.31 (≈ 0.582 nM) | 1 (≈ 1.88 nM) | 5 (≈ 9.39 nM) | 1.7 (≈ 3.19 nM) |  |  | 
2 | CC1=C[C@H]2O[C@@H]3C[C@H]4OC(=O)/C=C\C=C\C(=O)OCC/C(C)=C/C(=O)OC[C@@]2(CC1)[C@]4(C)[C@]31CO1 [VERRUCARIN J] | 0.2 (≈ 0.413 nM) | 3.9 (≈ 8.05 nM) | 14 (≈ 28.9 nM) | 1.2 (≈ 2.48 nM) |  |  | 
3 | CC1=C[C@H]2O[C@@H]3C[C@H]4OC(=O)/C=C\C=C\[C@H]([C@@H](C)O)OCC/C(C)=C/C(=O)OC[C@@]2(CC1)[C@]4(C)[C@]31CO1 [RORIDIN E] | 0.15 (≈ 0.291 nM) | 0.5 (≈ 0.972 nM) | 0.7 (≈ 1.36 nM) | 0.4 (≈ 0.777 nM) |  |  | 
4 | C[C@@H]1CC[C@H]2[C@@H](C)C(=O)O[C@@H]3O[C@@]4(C)CC[C@@H]1[C@]32OO4 [ARTEMISININ] |  |  |  |  | < 50 | < 50 | < 50
5 | CC1=C[C@H]2O[C@@H]3C[C@H]4OC(=O)/C=C\C=C\C(=O)OCC[C@@H](C)[C@H](O)C(=O)OC[C@@]2(CC1)[C@]4(C)[C@]31CO1 [VERRUCARIN A] | 0.9 (≈ 1.79 nM) | 1.2 (≈ 2.39 nM) | 4.2 (≈ 8.36 nM) | 1.1 (≈ 2.19 nM) |  |  | 
6 | CC(=O)O[C@H](C)[C@H]1/C=C/C=C\C(=O)O[C@@H]2C[C@H]3O[C@@H]4C=C(C)CC[C@]4(COC(=O)/C=C(\C)CCO1)[C@]2(C)[C@]31CO1 [RORIDIN E ACETATE] | 0.06 | 14 | 15 | 4.1 |  |  | 
